{"data": "Published values of several laboratories", "target": "Tyrosine-protein kinase ITK/TSK (ITK, Homo sapiens, UniProt Q08881)", "Sequence (Q08881 1-620, as in one of the studies)": "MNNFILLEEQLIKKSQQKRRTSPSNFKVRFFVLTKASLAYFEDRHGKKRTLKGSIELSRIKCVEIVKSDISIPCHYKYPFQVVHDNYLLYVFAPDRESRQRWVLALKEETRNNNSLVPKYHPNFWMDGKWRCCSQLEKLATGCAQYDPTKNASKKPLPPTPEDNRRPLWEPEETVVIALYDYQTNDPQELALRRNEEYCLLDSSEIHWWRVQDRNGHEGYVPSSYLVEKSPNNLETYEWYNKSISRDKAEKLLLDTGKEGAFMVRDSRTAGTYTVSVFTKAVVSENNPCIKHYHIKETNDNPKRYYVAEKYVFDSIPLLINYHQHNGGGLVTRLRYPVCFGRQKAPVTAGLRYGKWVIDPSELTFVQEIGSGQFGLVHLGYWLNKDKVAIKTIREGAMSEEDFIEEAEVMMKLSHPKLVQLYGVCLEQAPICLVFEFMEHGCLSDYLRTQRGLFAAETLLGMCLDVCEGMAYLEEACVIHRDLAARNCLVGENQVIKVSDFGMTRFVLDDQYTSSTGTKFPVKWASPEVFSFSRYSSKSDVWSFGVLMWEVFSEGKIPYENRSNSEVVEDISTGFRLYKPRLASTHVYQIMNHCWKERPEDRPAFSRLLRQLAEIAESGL", "note": "Protocols differ between the studies behind these lines."}
{"Compound": "COc1cccc(CNC(=O)c2nc3scc(COCc4ccc(C(=O)O)cc4)c3c(=O)[nH]2)c1", "effect on": "cell-free assay", "method": "competition with immobilised ligand", "tested at": "1 µM", "endpoint": "remaining binding", "value": "86.8%"}
{"Compound": "CN(C)C1CCN(CC#Cc2nn(C3CCCC3)c3nc(NCc4ccccc4)ncc23)C1 (stereo not shown)", "effect on": "enzyme activity", "action": "inhibitor", "method": "FRET", "tested at": "10 µM", "endpoint": "inhibition", "value": "15%"}
{"Compound": "CC(C)(C)c1nc2c(s1)c1nc(N)ncc1c1ccc(NS(=O)(=O)c3c(F)cccc3F)c(F)c12", "effect on": "enzyme activity", "action": "inhibitor", "method": "radiometric", "tested at": "1 µM", "endpoint": "remaining activity", "value": "94%"}
{"Compound": "CNC(=O)c1cc(Oc2ccc(NC(=O)Nc3ccc(Cl)c(C(F)(F)F)c3)cc2)ccn1", "effect on": "enzyme activity", "action": "inhibitor", "tested at": "10 µM", "endpoint": "inhibition", "value": "32%"}
{"Compound": "CCCOc1ccc([C@H]2[C@H](C(=O)O)[C@@H](c3ccc4c(c3)OCO4)CN2CC(=O)Nc2c(CC)cccc2CC)cc1", "effect on": "cell-free assay", "method": "competition with immobilised ligand", "tested at": "1 µM", "endpoint": "remaining binding", "value": "96%"}
{"Compound": "O=C1Nc2ccc(Cl)cc2C1=Cc1cc(Cl)c(O)c(Cl)c1", "effect on": "cell-free assay", "tested at": "0.5 µM", "endpoint": "remaining signal", "value": "91.8%"}
{"Compound": "O=C(NC[C@@H]1[C@H]2CN(C(=O)OCc3cc(C(F)(F)F)cc(C(F)(F)F)c3)C[C@@H]12)c1ccc2[nH]nnc2c1", "effect on": "cell-free assay", "method": "competition with immobilised ligand", "tested at": "1 µM", "endpoint": "remaining binding", "value": "100%"}
{"Compound": "CCN(CC)CCNC(=O)c1c(C)[nH]c(/C=C2\\C(=O)Nc3ccc(F)cc32)c1C", "effect on": "enzyme activity", "action": "inhibitor", "tested at": "10 µM", "endpoint": "inhibition", "value": "93%"}
{"Compound": "CS(=O)(=O)N1CCCC(NC(=O)[C@H](CCC2CCCCC2)NC(=O)c2ccc(CNc3ncnc4c3nnn4-c3ccccc3)cc2)C1 (stereo partly shown)", "effect on": "cell-free assay", "method": "competition with immobilised ligand", "tested at": "0.1 µM", "endpoint": "remaining binding", "value": "100%"}
{"Compound": "Nc1ncnc2occ(-c3ccc(NC(=O)Nc4cc(C(F)(F)F)ccc4F)cc3)c12", "effect on": "cell-free assay", "tested at": "20 µM", "endpoint": "remaining signal", "value": "12%"}
{"Compound": "O=C(Nc1cnn(-c2csc(C(=O)NC3COC3)c2)c1)Nc1c(F)cccc1Cl", "effect on": "enzyme activity", "action": "inhibitor", "tested at": "5 µM", "endpoint": "remaining activity", "value": "92.8%"}
{"Compound": "COc1cc2ncnc(Nc3ccc(Oc4ccccc4)cc3C)c2cc1OC", "effect on": "enzyme activity", "action": "inhibitor", "tested at": "1 µM", "endpoint": "inhibition", "value": "3%"}
{"Compound": "O=S(=O)(NC1CCC(c2cc(F)ccc2F)(S(=O)(=O)c2ccc(Cl)cc2)CC1)C(F)(F)F (stereo not shown)", "effect on": "cell-free assay", "method": "competition with immobilised ligand", "tested at": "1 µM", "endpoint": "remaining binding", "value": "97%"}
{"Compound": "CN1CC(Oc2cnc(C#N)cc2-c2ccn3nc(NC(=O)C4CC4)cc3c2)C1", "effect on": "enzyme activity", "action": "inhibitor", "tested at": "1 µM", "endpoint": "inhibition", "value": "3%"}
{"Compound": "CC(=O)N1CCC(c2ccc(C(=O)NC(=N)N)cc2C(F)(F)F)CC1", "effect on": "cell-free assay", "method": "competition with immobilised ligand", "tested at": "1 µM", "endpoint": "remaining binding", "value": "100%"}
{"Compound": "O=C1NC(=O)c2cc(Nc3ccc(F)cc3)c(Nc3ccc(F)cc3)cc21", "effect on": "cell-free assay", "tested at": "0.5 µM", "endpoint": "remaining signal", "value": "87.3%"}
{"Compound": "Cc1nc(C2CCN(C(=O)c3ccc(OC(F)(F)F)cc3N)CC2)c2ncc(N3CCN(C)CC3)cc2n1", "effect on": "cell-free assay", "method": "competition with immobilised ligand", "tested at": "1 µM", "endpoint": "remaining binding", "value": "89%"}
{"Compound": "CC/C(=N\\NC(=O)NCc1cccc(O)c1)c1ccc(O)c(C)c1O", "effect on": "enzyme activity", "action": "inhibitor", "tested at": "0.1 µM", "endpoint": "inhibition", "value": "3.3%"}
{"Compound": "N#CCCc1ccc2c(c1)-c1[nH]c3ccc([N+](=O)[O-])cc3c1CC(=O)N2", "effect on": "cell-free assay", "tested at": "0.5 µM", "endpoint": "remaining signal", "value": "99.9%"}
{"Compound": "COc1cc2nccc(Oc3ccc(NC(=O)c4c5n(n(-c6ccc(F)cc6)c4=O)CCCC5)cc3)c2cc1OC", "effect on": "enzyme activity", "action": "inhibitor", "tested at": "0.1 µM", "endpoint": "inhibition", "value": "9%"}
{"Compound": "CCN(CC)CCNC(=O)c1c(C)[nH]c(/C=C2\\C(=O)Nc3ccc(Cl)cc32)c1C", "effect on": "enzyme activity", "action": "inhibitor", "tested at": "0.5 µM", "endpoint": "remaining activity", "value": "30%"}
{"Compound": "COc1cc(Cl)c(C(=O)N[C@@H](CN[C@H]2CC[C@@H](N)CC2)Cc2ccc(C#N)cc2)cc1-c1ccc(CN[C@H](C)c2ccc(C)cc2)o1", "effect on": "enzyme activity", "action": "inhibitor", "tested at": "1 µM", "endpoint": "remaining activity", "value": "104%"}
{"Compound": "CCc1ccccc1C(=O)Nc1n[nH]c2c(C)c(F)c(C3C(C#N)=C(C)N(C)C(C)=C3C#N)cc12", "effect on": "cell-free assay", "method": "competition with immobilised ligand", "tested at": "1 µM", "endpoint": "remaining binding", "value": "86%"}
{"Compound": "COc1cc2c(N3CCN(C(=O)Nc4ccc(OC(C)C)cc4)CC3)ncnc2cc1OCCCN1CCCCC1", "effect on": "cell-free assay", "tested at": "0.5 µM", "endpoint": "remaining signal", "value": "99%"}
{"Compound": "Cc1ccc(C(=O)NCc2ccsc2)cc1C#Cc1cn(C(C)C)c2ncnc(N)c12", "effect on": "enzyme activity", "action": "inhibitor", "tested at": "1 µM", "endpoint": "activity vs control", "value": "97%"}
{"Compound": "Cc1cc(NC(=O)c2cccc3cc(-c4cccc5[nH]nc(N)c45)ccc23)ccc1F", "effect on": "enzyme activity", "action": "inhibitor", "tested at": "0.1 µM", "endpoint": "activity vs control", "value": "104%"}
{"Compound": "COc1cc2c(Nc3ccc(Br)cc3F)ncnc2cc1OCC1CCN(C)CC1", "effect on": "cell-free assay", "tested at": "0.5 µM", "endpoint": "remaining signal", "value": "101%"}
{"Compound": "Cc1ccc(C(=O)Nc2ccc(CN3CCN(C)CC3)c(C(F)(F)F)c2)cc1C#Cc1cnc2cccnn12", "effect on": "enzyme activity", "tested at": "23.5 nM", "endpoint": "remaining activity", "value": "82%"}
